Source: ChEMBL document CHEMBL3580602, “Iminolactones from Schizophyllum commune” (J Nat Prod, 2015)
Activity calls are given as the source filed them. The calls are words filed in the database; no cut-off is given here.

Key:
EL4 [1] = assay: Cytotoxicity against mouse EL4 cells assessed as growth inhibition after 48 hrs by sulforhodamine B assay; format: functional, cell-based; settings: EL4, 48 h
Outline: (§1)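 Cancer lines sourced from the National Cancer Institute and run in a high-flux anticancer screen. Cells were exposed to the test compound over a range of concentrations at 37 °C for 48 h. IC50 is reported as the mean of four experiments, with thapsigargin, methotrexate and paclitaxel as positive controls.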

MCF7 [2] = assay: Cytotoxicity against human MCF7 cells assessed as growth inhibition after 48 hrs by sulforhodamine B assay; format: functional, cell-based; settings: MCF7, 48 h; outline: as §1
PC-3 [3] = assay: Cytotoxicity against human PC3 cells assessed as growth inhibition after 48 hrs by sulforhodamine B assay; format: functional, cell-based; settings: PC-3, 48 h; outline: as §1
[4] = Cytotoxicity against mouse McCoy cells assessed as growth inhibition; format: cell-based
[5] = Cytotoxicity against human MCF10A cells assessed as growth inhibition; format: cell-based; settings: MCF-10A
[6] = Cytotoxicity against mouse McCoy cells assessed as growth inhibition at 1230 uM relative to control; format: cell-based; settings: read-out: GI
[7] = Cytotoxicity against human MCF10A cells assessed as growth inhibition at 1230 uM relative to control; format: cell-based, MCF-10A; settings: read-out: GI
EL4 [8] = assay: Cytotoxicity against mouse EL4 cells up to 200 uM after 48 hrs by sulforhodamine B assay; format: functional, cell-based; outline: as §1
MCF7 [9] = assay: Cytotoxicity against human MCF7 cells up to 200 uM after 48 hrs by sulforhodamine B assay; format: functional, cell-based; outline: as §1
PC-3 [10] = assay: Cytotoxicity against human PC3 cells up to 200 uM after 48 hrs by sulforhodamine B assay; format: functional, cell-based; outline: as §1
[11] = Cytotoxicity against mouse McCoy cells up to 200 uM; format: cell-based
[12] = Cytotoxicity against human MCF10A cells up to 200 uM; format: cell-based; settings: mcf-10a

Row | Structure (SMILES) | IC50 (EL4 [1]) [µM] | IC50 (MCF7 [2]) [µM] | IC50 (PC-3 [3]) [µM] | IC50 [4] [µM] | IC50 [5] [µM] | inhibition at 1230 µM [6] [%] | inhibition at 1230 µM [7] [%] | Activity (EL4 [8]) | Activity (MCF7 [9]) | Activity (PC-3 [10]) | Activity [11] | Activity [12]
1 | CN(Cc1cnc2nc(N)nc(N)c2n1)c1ccc(C(=O)N[C@@H](CCC(=O)O)C(=O)O)cc1 [METHOTREXATE] | 5.1 |  |  |  |  |  |  |  |  |  |  | 
2 | C/C=C(/C)C(=O)O[C@H]1C(C)=C2[C@H]([C@@H]1OC(=O)CCCCCCC)[C@@](C)(OC(C)=O)C[C@H](OC(=O)CCC)[C@@]1(O)[C@H]2OC(=O)[C@@]1(C)O [THAPSIGARGIN] | 1.4 | 2.7 | 2.4 | 2 | 2.4 |  |  |  |  |  |  | 
3 | CC1(C)C[C@@H]2OC(=O)[C@H](Cc3c[nH]c4ccccc34)N=C2[C@@]23C(=O)OC4OCC(=CC[C@@H]12)[C@H]43 (stereo partly specified) | 4 | 6.7 | 13.4 | > 1230 | > 1230 | 41 | 20 |  |  |  |  | 
4 | CC1(C)C[C@@H]2OC(=O)[C@H](Cc3ccccc3)N=C2[C@@]23C(=O)OC4OCC(=CC[C@@H]12)[C@H]43 (stereo partly specified) | 3.7 | 4.9 | 14.7 | > 1230 | > 1230 | 30 | 22 |  |  |  |  | 
5 | CC1(C)C[C@@H]2OC(=O)[C@@H](Cc3ccccc3)N=C2[C@@]23C(=O)OC4OCC(=CC[C@@H]12)[C@H]43 (stereo partly specified) |  |  |  |  |  |  |  | inactive | inactive | inactive | Non-toxic | Non-toxic
6 | CC(=O)O[C@H]1C(=O)[C@@]2(C)[C@H]([C@H](OC(=O)c3ccccc3)[C@]3(O)C[C@H](OC(=O)[C@H](O)[C@@H](NC(=O)c4ccccc4)c4ccccc4)C(C)=C1C3(C)C)[C@]1(OC(C)=O)CO[C@@H]1C[C@@H]2O [PACLITAXEL] | 1.7 |  |  |  |  |  |  |  |  |  |  | 
